In the library only some 3.8% were active in any assay of this set; here they are far more common.
KCNK9 block: KCNK9 potassium channel inhibitors, primary screen, HEK293 cells, thallium flux; Potassium channel subfamily K member 9 (Homo sapiens), Q9NPC2; FluxOR thallium flux fluorescence; stronger effect = lower value; B-score at 10 µM; 1.2% of 310,000 active;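 active means ratio B-score over 3 SD below the library mean, with starting fluorescence within 5 SD of its mean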;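 further: negative B-score means less thallium flux so channel inhibition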
hERG rescue: hERG rescue from dofetilide block, primary screen, cell-based, CHO-hERG, FluxOR thallium flux, dofetilide IC70; Voltage-gated inwardly rectifying potassium channel KCNH2 (Homo sapiens), Q12809; dofetilide IC70 present; activation (rescue from dofetilide block), less the hit threshold, % at 10 µM; 0.51% of 310,000 active; AID 1511, 2009;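 active means activation above the mean of controls blocked by dofetilide plus 5 SD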;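 further: thallium influx through hERG after potassium depolarization seen as dye fluorescence rise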
Kir21 inh: inhibitors of mouse Kir2.1 inward-rectifier potassium channel; Inward rectifier potassium channel 2 (Mus musculus), P35561; HEK293-Kir2.1, FluxOR thallium flux fluorescence; stronger effect = lower value; B-score at 10 µM; 0.85% of 310,000 active;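 active means fluorescence ratio B-score at or below minus 3 SD of library scores, with starting-brightness B-score within 2 SD, cut at about -4.2 in these data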;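 further: channel flux triggered by added potassium and thallium sulfate stimulus; B-score of peak minus minimum fluorescence over baseline after thallium stimulus; more negative B-score means stronger Kir2.1 block with less thallium influx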
KCNK3 block: human KCNK3 channel inhibitors, primary screen, CHO cells, FluxOR thallium flux, B-score. Potassium channel subfamily K member 3 (Homo sapiens), O14649. FluxOR fluorescence; stronger effect = lower value. B-score at 10 µM. 0.84% of 340,000 active;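 active means B-score under library mean minus 4 SD, starting fluorescence ratio at most library mean plus 5 SD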;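 further: more negative B-score means stronger inhibition of thallium flux through KCNK3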
KCNQ1 inh: inhibitors of human KCNQ1 channel, primary screen, cell-based, thallium flux, high-throughput; B-score at 10 µM; Potassium voltage-gated channel subfamily KQT member 1 (Homo sapiens), P51787; CHO-K1 KCNQ1, FluxOR thallium flux fluorescence; stronger effect = higher value; 1.3% of 310,000 active;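 active means compounds whose thallium flux B-score, printed positive for inhibition, exceeds three library SD while starting fluorescence stays within three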;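 further: channel opened by potassium depolarization with thallium stimulus after 20 min compound exposure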
KCNQ1 pot: potentiators or activators of KCNQ1 channel, primary screen, cell-based, thallium flux, high-throughput | 0.35% of 310,000 active | B-score at 10 µM | CHO-K1 KCNQ1, thallium flux FluxOR fluorescence; stronger effect = higher value | AID 2648, 2010 | Potassium voltage-gated channel subfamily KQT member 1 (Homo sapiens), P51787;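 active means fluorescence ratio B-score, a plate-corrected score, at least three library SD, with initial intensity B-score within 5 SD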
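System: Stable KCNQ1 CHO-K1 line | Incubation: 90 min dye loading and 20 min compound exposure, both at room temperature | Measure: Ratio B score | Medium: Assay buffer for compound exposure, DMSO matched across wells | Compound dosing: Single-concentration screen | Probe or stimulus: K+/Tl+ depolarizing stimulus | Measured by: Kinetic FluxOR fluorescence, 10 s baseline plus 110 s post-stimulus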
KCNQ1 block val: KCNQ1 potassium channel inhibitors, confirmation, cell-based, Tl flux, duplicate. shares compounds with KCNQ1 inh. KCNQ1 cell line, FluxOR thallium flux fluorescence. inhibition, % at 10 µM. 93% of 1,600 active. AID 588353, 2011;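 active means primary screen active, with duplicate mean exceeding buffer control mean plus 3 SD of buffer wells, cut at about 28% in these data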;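 further: 0% = buffer control ratio and 100% = XE991 inhibitor control ratio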
CHO Tl flux: thallium flux effects in parental CHO cells, counter-screen for KCNQ1 inhibitor project, cell-based, Tl flux; shares compounds with KCNQ1 inh; parental CHO-K1, FluxOR thallium flux fluorescence ratio; stronger effect = lower value; zero means no signal rise above baseline; fluorescence ratio (Tl flux) at 10 µM; 21% of 1,600 active; AID 588366, 2011;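 active means mean of duplicate thallium-flux fluorescence ratios in parental host cells more than 5 SD below the buffer control mean, cut at about 0.38 in these data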;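 further: ratio is peak minus minimum fluorescence divided by baseline fluorescence; actives read low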
KCNQ1 ephys val: KCNQ1 channel inhibitors, confirmation, orthogonal assay, cell-based, automated electrophysiology; AID 624120, 2012; calls only at 10 µM; 20% of 490 active; KCNQ1-CHO cells, automated patch clamp current; shares compounds with KCNQ1 inh;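 active means KCNQ1 current drop exceeding 3 SD of negative control wells, seen in both duplicate runs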;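 further: steady state current during a 2 s step from -80 to +40 mV; negative values mean current inhibition and positive values mean potentiation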
KCNQ2 inh: KCNQ2 channel inhibition, selectivity assay for KCNQ1 inhibitor project, cell-based | shares compounds with KCNQ1 inh | KCNQ2 cells, FluxOR thallium flux fluorescence | inhibition, % at 10 µM | 71% of 1,600 active;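 active means mean percent inhibition of the KCNQ2 thallium signal more than 5 SD above the buffer-only control wells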;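 further: KCNQ2 expressed in CHO cells; 0% = buffer control wells and 100% = XE-991 inhibitor control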
Target sequence (O88943 whole entry, looked up): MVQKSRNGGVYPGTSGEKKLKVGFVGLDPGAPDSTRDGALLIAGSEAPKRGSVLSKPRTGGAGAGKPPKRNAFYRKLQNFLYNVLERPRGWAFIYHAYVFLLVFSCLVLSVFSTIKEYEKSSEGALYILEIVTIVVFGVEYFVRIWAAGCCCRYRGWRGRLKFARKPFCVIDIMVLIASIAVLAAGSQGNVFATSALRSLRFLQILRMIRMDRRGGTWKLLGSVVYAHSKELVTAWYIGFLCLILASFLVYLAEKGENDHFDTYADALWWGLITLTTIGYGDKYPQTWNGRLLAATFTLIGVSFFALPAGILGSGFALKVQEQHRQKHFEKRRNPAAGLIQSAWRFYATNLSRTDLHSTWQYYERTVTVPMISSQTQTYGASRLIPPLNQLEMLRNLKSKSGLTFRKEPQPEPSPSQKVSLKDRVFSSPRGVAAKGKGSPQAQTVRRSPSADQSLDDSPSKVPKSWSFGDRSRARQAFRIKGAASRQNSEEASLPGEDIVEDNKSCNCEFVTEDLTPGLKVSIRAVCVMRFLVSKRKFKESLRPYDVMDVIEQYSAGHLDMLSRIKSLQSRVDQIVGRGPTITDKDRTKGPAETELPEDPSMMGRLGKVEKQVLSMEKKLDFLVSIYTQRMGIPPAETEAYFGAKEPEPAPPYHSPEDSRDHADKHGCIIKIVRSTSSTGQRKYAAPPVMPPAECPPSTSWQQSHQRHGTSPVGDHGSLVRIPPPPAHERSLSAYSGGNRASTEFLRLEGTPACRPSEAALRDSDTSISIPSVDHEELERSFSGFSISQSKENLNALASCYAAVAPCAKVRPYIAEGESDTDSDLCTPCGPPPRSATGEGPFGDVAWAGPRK
KCNQ1 KCNE1 spec: KCNQ1/KCNE1 channel inhibition, selectivity assay for KCNQ1 inhibitor project, CHO-K1 cells, thallium flux, FluxOR. AID 652147, 2013. shares compounds with KCNQ1 inh. 77% of 1,600 active. FluxOR thallium flux fluorescence. inhibition, % at 10 µM;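 active means mean percent inhibition of duplicate wells above the buffer-only control mean plus 3 SD of those controls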;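 further: 0% = buffer only wells and 100% = XE-991 inhibitor control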
* marks the source's active call; other numbers are inactive results; i = inactive; . = no result shown; + = active, no number.

SMILES	KCNK9 block	hERG rescue	Kir21 inh	KCNK3 block	KCNQ1 inh	KCNQ1 pot	KCNQ1 block val	CHO Tl flux	KCNQ1 ephys val	KCNQ2 inh	KCNQ1 KCNE1 spec
Cc1nonc1NC(=O)CSc1nnc(-c2ccoc2C)n1-c1cccc(Cl)c1	i	-13	-2.7	i	7*	i	34*	0.43	.	70%*	68%*
CC(C)CC(NS(=O)(=O)OCC(Cl)(Cl)Cl)c1ccccc1 (stereo not given)	i	-19	0.29	i	12*	i	56*	0.44	.	65%*	i
Cc1nc(-c2ccc(S(=O)(=O)N3CCN(c4cccc(C)c4C)CC3)cc2)co1	i	-8	0.07	i	6*	i	74*	0.5	.	104%*	112%*
CCOc1ccc(N(CC(=O)NC2CC3CCC2C3)S(=O)(=O)c2ccc(C)cc2)cc1 (stereo not given)	i	-8	0.05	i	8*	i	100*	0.46	+	94%*	100%*
COc1ccc(S(=O)(=O)n2nc(-n3c(C)ccc3C)c3c(F)cccc32)cc1OC	i	-9	-0.95	i	9*	i	124*	0.4	i	107%*	138%*
C=CCN=C1S/C(=C\c2ccc(N(C)C)cc2)C(=O)N1CC=C	i	-4	0.15	i	i	i	.	.	.	.	.
CC1C(=O)C(C)C(c2cc(Cl)ccc2O)NC1c1cc(Cl)ccc1O (stereo not given)	i	-16	0.16	i	10*	i	84*	0.43	.	83%*	122%*
CCN(C(=O)COC(=O)/C=C/c1c(C)nn(-c2ccccc2)c1C)c1c(N)n(Cc2ccccc2)c(=O)[nH]c1=O	.	.	.	i	.	.	.	.	.	.	.
CCCCCCCCCn1ccc(=N)cc1	i	-18	-0.27	i	7*	i	70*	0.49	.	71%*	i
COc1cc(NC(=O)NNC(=O)c2cc3occc3n2C)cc(OC)c1OC	i	-7	-0.43	i	i	i	.	.	.	.	.
O=C(c1cc(COc2cccc(C(F)(F)F)c2)on1)N1CCC(Oc2cccnc2)CC1	i	-16	1.9	i	8*	i	132*	0.45	i	96%*	85%*

Screening data (PubChem BioAssay)
